Screens from PubChem.
TRPC6 act = mouse TRPC6 channel activators, primary screen, cell-based, HEK293, membrane potential dye. HEK293-TRPC6 membrane potential dye fluorescence; active compounds read high. B-score at 10 µM. 310,000 tested, 0.13% active;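 active means B-score of the integrated fluorescence ratio above library mean plus 3 SD, and starting fluorescence ratio within library mean plus 5 SD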;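 further: higher score means more depolarization so channel activation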
TRPC4 PAM = positive allosteric modulators of TRPC4, primary screen, cell-based, mouse TRPC4beta, HEK293 mu-opioid, Fluo-4 calcium; AID 2227, 2009; DAMGO EC20, Fluo-4 Ca2+ flux; active compounds read high; 310,000 tested, 0.42% active; Short transient receptor potential channel 4 (Mus musculus), Q9QUQ5; B-score at 10 µM;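 active means B-score of calcium response area above 5 SD of library B-scores, with initial fluorescence ratio within 5 SD of library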
Target sequence (Q9QUQ5 whole entry, looked up): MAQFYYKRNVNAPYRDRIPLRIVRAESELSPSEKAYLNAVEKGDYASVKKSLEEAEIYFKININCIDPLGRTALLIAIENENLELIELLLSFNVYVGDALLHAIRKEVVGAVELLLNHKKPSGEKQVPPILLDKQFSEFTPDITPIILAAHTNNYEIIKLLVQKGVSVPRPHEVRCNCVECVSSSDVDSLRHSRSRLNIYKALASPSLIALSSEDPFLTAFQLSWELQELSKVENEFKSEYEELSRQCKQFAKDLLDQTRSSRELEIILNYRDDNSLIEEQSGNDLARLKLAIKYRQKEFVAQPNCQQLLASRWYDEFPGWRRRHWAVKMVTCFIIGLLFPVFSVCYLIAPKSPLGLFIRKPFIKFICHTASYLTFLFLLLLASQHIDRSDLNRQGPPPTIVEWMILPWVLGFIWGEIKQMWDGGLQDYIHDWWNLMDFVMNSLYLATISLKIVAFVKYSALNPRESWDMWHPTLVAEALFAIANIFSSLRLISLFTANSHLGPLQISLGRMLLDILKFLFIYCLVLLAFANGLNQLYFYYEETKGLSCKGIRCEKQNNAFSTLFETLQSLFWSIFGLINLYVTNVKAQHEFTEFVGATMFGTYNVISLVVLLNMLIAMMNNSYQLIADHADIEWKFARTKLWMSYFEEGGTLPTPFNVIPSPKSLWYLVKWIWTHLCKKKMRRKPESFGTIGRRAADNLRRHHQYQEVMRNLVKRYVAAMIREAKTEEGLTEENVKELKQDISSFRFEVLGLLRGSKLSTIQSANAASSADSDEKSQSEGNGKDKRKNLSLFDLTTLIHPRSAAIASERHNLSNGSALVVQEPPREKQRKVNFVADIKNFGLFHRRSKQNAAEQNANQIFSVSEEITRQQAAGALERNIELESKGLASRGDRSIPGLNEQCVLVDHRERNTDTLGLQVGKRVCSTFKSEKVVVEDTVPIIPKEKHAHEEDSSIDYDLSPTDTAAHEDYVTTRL
TRPC4 block = inhibitors of mouse TRPC4 channel, primary screen, Fluo4 calcium, HEK293 TRPC4beta/mu-opioid cells; Short transient receptor potential channel 4 (Mus musculus), Q9QUQ5; DAMGO-evoked Fluo4 calcium flux; active compounds read low; B-score at 10 µM; 300,000 tested, 0.39% active;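 active means B-score over 3 SD under the library average, no early fluorescence shift, positive overall ratio signal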
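Material: HEK293 cells with stable TRPC4beta plus mu-opioid receptor expression / Probe or stimulus: DAMGO in two steps, submaximal then maximal / Compound: single concentration per test compound / Technique: kinetic Fluo4 fluorescence imaging of calcium influx / Read-out: per-well B score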
TRPC4 act = activators of mouse TRPC4 channel, primary screen, Fluo4 calcium, HEK293 TRPC4beta/mu-opioid cells; 310,000 tested, 0.49% active; B-score at 10 µM; Short transient receptor potential channel 4 (Mus musculus), Q9QUQ5; Fluo4 calcium fluorescence; active compounds read high; AID 2237, 2010;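 active means B-score above 5 SD of library B-scores, and initial fluorescence ratio not above library mean plus 5 SD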;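 further: positive B-score marks a calcium rise read as TRPC4 activation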
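Assay system: HEK293 stable line with TRPC4beta plus mu-opioid receptor. Times: dye 45 min RT, read 110 s. Measured by: kinetic Fluo4 calcium fluorescence. Measure: B score of integrated ratio. Controls: assay buffer as low control, maximal DAMGO as high control.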
TRPC6 inh = mouse TRPC6 channel inhibitors, primary screen, cell-based, HEK293, membrane potential dye | 310,000 tested, 1.1% active | AID 2553, 2010 | ACh-evoked depolarization; active compounds read low | B-score at 10 µM;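 active means B-score under library mean minus 3 SD, initial fluorescence not abnormally high, positive integrated signal ratio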;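 further: B-score derived from integrated fluorescence ratio over the kinetic read; more negative B-score means stronger inhibition of depolarization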
Of the large screens only hits and unclear results are named; the others gave an inactive call. This is a sample that favours compounds with a hit; in the whole collection about 2.3% have one here.

CCN(CC)C(=O)c1ccc(NC(=O)c2cccc(C(F)(F)F)c2)cc1	none
CCCOP(=O)(OCCC)C(NC(=O)c1ccccc1)=C(Cl)Cl	none
COc1ccccc1[As](=O)(O)CC(O)COc1ccc(Cl)cc1Cl (stereo unspecified)	none
O=P1(Oc2ccccc2)OCCCS1 (stereo unspecified)	none
O=c1c2ccccc2nc(Cc2ccccc2)n1-c1ccc(O)cc1	none
CCN(CC)C(=O)N[C@H]1C[C@@H]2c3cccc4[nH]cc(c34)C[C@H]2N(C)C1	TRPC4 act 83
O=C(O)CN1C(=O)CN=C(c2ccccn2)c2cc(Cl)ccc21	none
CCN1CCN(c2ccc([N+](=O)[O-])cc2C=C2C(=O)NC(=O)NC2=O)CC1	TRPC4 PAM 15
N#CCCn1cc(C(=O)Nc2ccccc2Br)c(-c2ccc([N+](=O)[O-])cc2)n1	none
COc1ccc(C(=O)C2CCCN(CCO)C2)c(C)c1 (stereo unspecified)	TRPC4 act 51
CC(C)(C)c1ccc(C(=O)C2CCCN(C3CCC3)C2)cc1 (stereo unspecified)	TRPC4 act 57
O=C(COc1ccc(Cl)cc1Cl)N1CCN(C/C=C/c2ccccc2)CC1	TRPC4 PAM 13
CC(=O)N1CCC(N2CCCC(C(=O)c3cccc(Cl)c3)C2)CC1 (stereo unspecified)	TRPC6 inh -5.65
COC(=O)C1=C(c2ccccc2)C[C@@H]2CC[C@H]1N2C(=O)NCCCOC(C)C	none
CN1C2CCC1C(COC(=O)c1ccccc1)C(O)C2 (stereo unspecified)	none
CC12CN3CCN(CC(C3)C1O)C2 (stereo unspecified)	none
Cc1ccc(NC(=S)NCCc2cnc[nH]2)cc1C	TRPC4 act 225
Cc1ccc(S(=O)(=O)Cc2ccc(C(=O)N3CCC4(CC3)OCCO4)o2)cc1	none
Cc1ccc(-n2c(C)cc(/C=C3/C(=O)NC(=O)N(Cc4ccco4)C3=O)c2C)cc1	none
CCN1CCN(S(=O)(=O)c2ccc(Cl)c(C(=O)Nc3ccc(C(=O)N(CC)CC)cc3)c2)CC1	TRPC4 act 48
C1=C(CCNCc2ccccc2)CCCC1	none
CCN1CCN(c2cc(N3CCCC3)c([N+](=O)[O-])cc2F)CC1	TRPC4 PAM 17
COc1ccc(OC)c(N2Cc3ccccc3C2=N)c1	TRPC4 block -7
CN(C)c1ccc(/C=C/[N+](=O)[O-])cc1	TRPC6 act 18.8
Cc1ccc(-n2cc(CNC(C)Cc3cnccn3)c(-c3cccc(C)c3)n2)cc1 (stereo unspecified)	TRPC4 act 143
CC1CC(C)CN(CC(=O)c2ccc(OC(F)F)cc2)C1 (stereo unspecified)	TRPC4 act 52
CN1CCCC(C(=O)c2ccc(Cl)cc2)C1 (stereo unspecified)	TRPC4 block -9, TRPC4 act 126
CN1c2ccc([N+](=O)[O-])cc2CC2(C(=O)NC(=O)N(c3ccc(Br)cc3)C2=O)C1c1ccccc1 (stereo unspecified)	none
CN1C[C@H](CO)C[C@@H]2c3cccc4[nH]cc(c34)C[C@H]21	none
O=[N+]([O-])c1ccc(N2CCNCC2)c(Cl)c1	TRPC4 PAM 20, TRPC4 act 48
Cc1cc(C)nc(N2Cc3ccccc3C2=N)n1	none
CC(=NCc1ccco1)c1c(O)n(-c2ccc(C)cc2)c(=O)[nH]c1=O	none
C/C(=C\c1ccc(N(C)C)cc1)[N+](=O)[O-]	none
CCOc1cc(CNCCc2c[nH]c3ccccc23)cc(Cl)c1OC	TRPC4 act 159
COc1ccc(C(=O)C2CCCN(C3CSCCSC3)C2)c(C)c1 (stereo unspecified)	TRPC4 act 59
Cc1ccccc1-n1c(C)cc(/C=C2/C(=O)NC(=O)N(Cc3ccco3)C2=O)c1C	TRPC4 block -6
COc1ccc(O)c(CN2CCCC(C(=O)c3ccccc3SC)C2)c1 (stereo unspecified)	TRPC4 block -6
CC(=O)N1CCN(c2ccc([N+](=O)[O-])cc2C=C2C(=O)NC(=O)NC2=O)CC1	none
Nc1ccc(Cl)cc1C(=O)c1ccccc1Cl	TRPC4 PAM 34
